Vif imaging = HIV Vif self-association inhibitors, primary screen, imaging, HEK293T, single point; inhibition, % at 7.49 µM; 340,000 tested, 0.35% active; HEK293T cells, Vif self-association by quenched fluorescence, 24 h; in the data active = inhibition above about 50%, passing the limit was not always enough; inconclusive = no clear call, values can overlap the other calls; inactive = below about 31%
XiGFP reactiv = activators of inactive X chromosome reactivation, primary screen, imaging, XiGFP fibroblasts, GFP high-content imaging, set 2. XiGFP mouse fibroblasts, % GFP-positive cells imaging, 3 d; cells co-treated with 5-aza-dC sensitizer; scaled so ellipticine positive control = 100%. activation, % at 7.58 µM. 360,000 tested, 0.055% active;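 active = mean normalized replicate activation at least 10% and every replicate at or above 10%; inconclusive = only one of the two criteria met; inactive = mean below 10% and not all replicates reach 10%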;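 note: 0% = median of on-plate neutral control wells and 100% = ellipticine 6 µM median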
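Material: SV40-immortalized XiGFP fibroblast cells, line 68-5-11 | Buffer or medium: DMEM containing 5-aza-dC | Dosing: One concentration, pinned | Times: 3 d treatment, 15 min room-temperature fixation | Controls: Ellipticine 6 µM positive control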
esBAF inh = Bmi1 luciferase reporter increase in mESCs, primary screen, esBAF inhibitor project, mouse ES cells, Bmi1 luciferase knock-in, single point. 24 h; 100% = twice the neutral-well signal. reporter increase, % at 12.5 µM. 350,000 tested, 2% active. AID 602393, 2012; in the data active = activation above about 40%; inconclusive = no clear call, values can overlap the other calls;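 note: 0% = median of the plate's neutral control wells and 100% = double that signal; a rise in the Bmi1 reporter signal indicates esBAF inhibition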
MITF act = activators of MITF-driven TRPM1 promoter reporter, primary screen, cell-based, SK-MEL-5, luciferase, single point. SK-MEL-5 TRPM1-promoter luciferase, 24 h; % of positive control, neutral wells = 0. activation, % at 12.5 µM. 300,000 tested, 0.75% active;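 active = mean activation of at least 80% with every replicate also reaching 80%; inconclusive = mean reaches 80% but some replicate falls short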;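 note: 0% = neutral control wells and 100% = parthenolide positive control wells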
Wnt bcat act = Wnt/beta-catenin pathway activators, primary screen, cell-based, plate reader, single point; Wnt/beta-catenin reporter cell assay, activator; activation, % at 9.35 µM; 300,000 tested, 1.2% active; AID 743398, 2014; in the data active = activation above about 30%, passing the limit was not always enough; inconclusive = no clear call, values can overlap the other calls;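 note: 0% = neutral control wells and 100% = positive control wells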
An asterisk follows results filed as active. A selection: hits, their analogues and other compounds. The true share with any hit is near 2.6%.

Cc1noc(C)c1S(=O)(=O)Nc1ccc2c(c1)C(=O)N([C@@H](C)CO)C[C@@H](C)[C@H](CN(C)S(=O)(=O)c1cn(C)cn1)OCCCC[C@H](C)O2 was read as XiGFP reactiv 0 and esBAF inh -5.
For Fc1cccc2sc(Nc3nnc(-c4ccco4)o3)nc12 the results were Vif imaging -6, esBAF inh 14, MITF act 30 and Wnt bcat act 38*.
`C[C@@H]1CCCCO[C@@H](CN(C)C(=O)c2ccccc2)[C@H](C)CN([C@H](C)CO)C(=O)c2cc(NC(=O)Nc3cccc4ccccc34)ccc2O1` gave XiGFP reactiv 0 and esBAF inh 14.
For CCCN(C)C[C@H]1OCc2ccccc2-c2ccccc2C(=O)N([C@@H](C)CO)C[C@H]1C the results were XiGFP reactiv 0 and esBAF inh -1.
Screening O=C(Nc1ccc(Br)cn1)c1cccc(C(=O)Nc2ccc(Br)cn2)c1 returned Vif imaging 25, XiGFP reactiv 0, esBAF inh -8, MITF act -17 and Wnt bcat act -1.
`Fc1ccccc1CSCc1nc2ccccc2[nH]1` gave Vif imaging -7, XiGFP reactiv 0, esBAF inh 64*, MITF act 90* and Wnt bcat act 2.
COCc1cn(CC[C@H]2CC[C@@H](NC(=O)Cc3cccnc3)[C@H](CO)O2)nn1 was read as XiGFP reactiv -1 and esBAF inh -3.
CN(CCC#N)C(=O)COC(=O)c1c2c(nc3ccccc13)/C(=C\c1ccco1)CC2 was read as Vif imaging 7, XiGFP reactiv 0, esBAF inh 56*, MITF act 31 and Wnt bcat act -2.
Screening Cc1ccnc(NCc2cc(Cl)cc(Cl)c2O)c1 returned XiGFP reactiv 0, esBAF inh -3 and Wnt bcat act -1.
CC(C)NC(=O)Nc1ccc2c(c1)C(=O)N([C@@H](C)CO)C[C@@H](C)[C@H](CN(C)Cc1ccc(C(=O)Nc3ccccc3N)cc1)O2 was read as XiGFP reactiv 0.
Screening O=C(Nc1nnc(-c2ccc3c(c2)OCCO3)o1)C1CCCCC1 returned Vif imaging 0, XiGFP reactiv 0, MITF act 58 and Wnt bcat act 33*.
COc1ccc(NC(=O)Nc2ccc3c(c2)C(=O)N([C@H](C)CO)C[C@H](C)[C@H](CN(C)S(=O)(=O)c2ccc(F)cc2)OCCCC[C@H](C)O3)cc1 was read as XiGFP reactiv 0 and esBAF inh 5.
Screening O=C(COc1ccc2ccccc2c1Br)N1CCCCC1 returned Vif imaging -8, esBAF inh 76* and MITF act 40.
For CCc1ccc(C(=O)c2cncc(Br)c2)cc1 the results were Vif imaging -1, esBAF inh 46*, MITF act 63 and Wnt bcat act 20.
CO[C@@H]1CN(C)C(=O)c2cc(NC(=O)C3CC3)ccc2OC[C@H](C)N(C(=O)Cc2ccccn2)C[C@H]1C was read as XiGFP reactiv 0 and esBAF inh 2.
`N=C1/C(=C/c2ccc(OCc3ccccc3F)cc2)C(=O)N=C2SC(CC(=O)N3CCOCC3)=NN12` gave Vif imaging 2, XiGFP reactiv 0, esBAF inh 16, MITF act 38 and Wnt bcat act 10.
`COc1ccc(Cc2nc(-c3ccncc3)no2)cc1` gave Vif imaging 11, XiGFP reactiv 0, MITF act 12 and Wnt bcat act 0.
`CSc1ccc(-c2nnn(Cc3ccccn3)n2)cc1` gave Vif imaging -4, esBAF inh 51*, MITF act 63 and Wnt bcat act -1.
Screening COc1cccc(NC(=S)N2CCC(NC(=O)C3CCCCC3)CC2)c1 returned Vif imaging 3, XiGFP reactiv 0, esBAF inh -2, MITF act -2 and Wnt bcat act -1.
`O=C(CSCc1ccccc1Cl)Nc1ccc2c(c1)OCCO2` gave Vif imaging -7, esBAF inh -24, MITF act 135* and Wnt bcat act -5.
O=C(Nc1ccc(-c2nc3cccnc3s2)cc1)c1ccco1 was read as Vif imaging 2, XiGFP reactiv 0, esBAF inh -7 and Wnt bcat act 20.
Screening COC(=O)c1ccc2c(c1)c(C#Cc1ccccc1)c(-c1ccccc1)n2C returned Vif imaging -1, XiGFP reactiv 1, esBAF inh 47*, MITF act 80 and Wnt bcat act -1.
For CCN1/C(=C\c2ccc3cc(C)ccc3[n+]2CC)Sc2cc(C)c(C)cc21 the results were Vif imaging inactive, XiGFP reactiv 77*, esBAF inh -49, MITF act -74 and Wnt bcat act -19.
Screening CCOC(=O)/C=c1\s/c(=C\c2ccccc2C)c(=O)n1CC(=O)NCc1ccc2c(c1)OCO2 returned Vif imaging 6, XiGFP reactiv 0, MITF act -5 and Wnt bcat act 0.
C[C@H]1CN([C@@H](C)CO)C(=O)Cc2cc(NS(=O)(=O)c3cccs3)ccc2O[C@@H]1CN(C)C(=O)Nc1ccccc1 was read as XiGFP reactiv 0 and esBAF inh 3.
Cc1cccc(OCCNc2ncccc2[N+](=O)[O-])c1 was read as Vif imaging 1, XiGFP reactiv 0, esBAF inh 74* and Wnt bcat act 3.
`CN(C)C(=O)[C@@H]1[C@@H](CO)[C@@H]2Cn3c(ccc(C4=CCCC4)c3=O)[C@H]1N2C(=O)c1ccccc1` gave XiGFP reactiv 0 and esBAF inh 0.
For O=C(/C=C/c1ccccc1)c1ccc2c(c1)OCCCCO2 the results were Vif imaging 2, MITF act 91* and Wnt bcat act 15.
For Cc1cccc(-c2ccc([C@@H]3[C@@H](CO)N4C(=O)CN(C(=O)c5cnccn5)C[C@@H]34)cc2)c1 the results were XiGFP reactiv 0.
For Cc1cccc(NC(=O)c2cnn3ccccc23)c1C the results were Vif imaging 22, XiGFP reactiv 0, esBAF inh 42*, MITF act inconclusive and Wnt bcat act -1.
Screening O=C(Nc1ccc2c(c1)OCO2)c1ccc(CO)cc1 returned Vif imaging -3, XiGFP reactiv 0, esBAF inh 38, MITF act 35 and Wnt bcat act 48*.
`COCCNC(=O)C(=O)N/N=C/c1cccs1` gave Vif imaging -10, XiGFP reactiv 0, MITF act 23 and Wnt bcat act 4.
Cn1c(-c2cc3ccccc3oc2=O)nc2ccccc21 was read as Vif imaging -7, XiGFP reactiv 0, MITF act 78 and Wnt bcat act 25.
For Cc1c(OCc2ccc([N+](=O)[O-])cc2)ccc2c3c(c(=O)oc12)CCC3 the results were Vif imaging 1, XiGFP reactiv 0, MITF act 112* and Wnt bcat act -1.
For Oc1[nH]c2ccccc2c1N=Nc1cccc(Cl)c1 the results were Vif imaging inconclusive, XiGFP reactiv 0, esBAF inh 52*, MITF act 35 and Wnt bcat act 17.

Screens deposited in PubChem BioAssay by Broad Institute.
